Activity calls are given as the source filed them. The rule behind the calls is not given here.

Three compounds from ChEMBL document CHEMBL3853347, “PUMA-dependent apoptosis in NSCLC cancer cells by a dimeric β-carboline” (Bioorg Med Chem Lett, 2016) can be followed below.

The nature of series [1]: Cytotoxicity against human NCI-H441 cells assessed as decrease in cell viability after 48 hrs by Alamar blue assay. Type of series: functional, cell-based. The conditions noted are these: NCI-H441, 48 h. A general note: Resazurin is reduced to fluorescent resorufin, in cell work by metabolically active cells.
Series [2] can be described thus: Cytotoxicity against human A549 cells assessed as decrease in cell viability after 48 hrs by Alamar blue assay. The series is classed as functional, cell-based. To be noted: A549, 48 h.
Series [3] is described as follows: Cytotoxicity against human IMR90 cells assessed as decrease in cell viability after 48 hrs by Alamar blue assay. The series is classed as toxicity, cell-based, IMR-90.
Series [4] is described as follows: Cytotoxicity against human NCI-H2009 cells assessed as decrease in cell viability after 48 hrs by Alamar blue assay. Type of series: functional, cell-based. To be noted: NCI-H2009, 48 h.
A short description of series [5]: Cytotoxicity against human NCI-H1299 cells assessed as decrease in cell viability after 48 hrs by Alamar blue assay. Type of series: functional, cell-based. To be noted: NCI-H1299, 48 h.
A short description of series [6]: Cytotoxicity against human NCI-H1373 cells assessed as decrease in cell viability after 48 hrs by Alamar blue assay. Type of series: functional, cell-based. The conditions noted are these: NCI-H1373, 48 h.
Series [7] is described as follows: Cytotoxicity against human NCI-H1993 cells assessed as decrease in cell viability after 48 hrs by Alamar blue assay. Type of series: functional, cell-based. To be noted: NCI-H1993, 48 h.
Series [8] concerns NCI-H1299. Description: Induction of autophagy in human NCI-H1299 cells transfected with GFP-LC3 assessed as increase in LC3-2 level at 3 to 10 uM after 24 hr by DAPI staining based immunofluorescence assay. Type of series: functional, cell-based.
In series [9] the test system is NCI-H1299. As to the kind of experiment: Induction of autophagy in human NCI-H1299 cells transfected with GFP-LC3 assessed as increase in LC3-2 level at 20 uM after 24 hr by DAPI staining based immunofluorescence assay. The series is classed as functional, cell-based. The essentials: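 H1299 cells transiently transfected with GFP-LC3, then treated 24 hrs with compound (3–20 μM) or DMSO. GFP-LC3 puncta were imaged by confocal microscopy and counted per cell; n=30 cells, s.d.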

The subject of series [10] is NCI-H1299. Description: Induction of apoptosis in human NCI-H1299 cells assessed as apoptotic cells at 15 uM after 48 hrs by annexin V-phycoerythrin/7-AAD staining based flow cytometry (reference value: 4%). Type of series: functional. For orientation: In flow cytometry, cells or beads pass a laser one at a time.
A short description of series [11]: Drug localization in lysosomes of human NCI-H1299 cells at 20 uM after 1 hr by mitotracker green FM/lysotracker red DND-99 staining based confocal microscopy. The series is classed as ADME, cell-based, Lysosome. The conditions noted are these: nci-h1299, 1 h. The essentials:
(§1)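 Live H1299 cells exposed to compound for 1 hr, then co-stained with MitoTracker Green FM (mitochondria) and LysoTracker Red DND-99 (lysosomes). Localization was read by live confocal microscopy using the β-carboline's intrinsic fluorescence (Ex/Em 358/461 nm), compared against the organelle stains.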

Series [12] can be described thus: Drug localization in lysosomes of human NCI-H1299 cells at 10 uM after 1 hr by mitotracker green FM/lysotracker red DND-99 staining based confocal microscopy. The series is classed as ADME, cell-based, Lysosome. The conditions noted are these: nci-h1299, 1 h. The essentials:
as §1

Series [13] relates to NCI-H1299. Description: Induction of apoptosis in human NCI-H1299 cells assessed as apoptotic cells at 3 uM after 48 hrs by annexin V-phycoerythrin/7-AAD staining based flow cytometry (reference value: 4%). The series is classed as functional.
In series [14] the test system is NCI-H1299. As to the kind of experiment: Induction of autophagy in human NCI-H1299 cells assessed as increase in p62/SQSTM1 level at 3 to 10 uM after 24 hr by Western blot analysis. The series is classed as functional, cell-based. The method, boiled down:
(§2)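 H1299 cells incubated 24 hrs with compound (3, 5, 10 or 20 μM) or DMSO. LC3 (LC3II band) and p62/SQSTM1 were detected by western blot.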
(In general: A western blot detects proteins with antibodies after separation by electrophoresis.)

Series [15] can be described thus: Upregulation of PUMA expression in human NCI-H1299 cells assessed as after 24 hrs by Western blot analysis. The series is classed as functional, cell-based. The essentials: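 PUMA protein measured by western blot in H1299 cells after 24 hrs with compound (3, 5, 10 or 20 μM) or DMSO.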
The test system of series [16] is NCI-H1299. Description: Induction of apoptosis in human NCI-H1299 cells assessed as increase in cleaved caspase 3 level after 24 hrs by immunofluorescence based confocal microscopy. Type of series: functional, cell-based. The method, boiled down: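 H1299 cells treated 24 hrs with compound (5 or 20 μM) or DMSO, then immunostained for active caspase 3 and imaged by confocal microscopy. Apoptotic fraction was calculated as cells expressing active caspase over total cells; n=3, s.d.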

Series [17] deals with NCI-H1299. As to the kind of experiment: Induction of apoptosis in human NCI-H1299 cells assessed as increase in cleaved PARP level at 3 to 10 uM after 24 hrs by Western blot analysis. Type of series: functional, cell-based. The method, boiled down: (§3)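 H1299 cells treated 24 hrs with compound (3, 5, 10 or 20 μM) or DMSO. Lysates were probed by western blot for apoptotic markers: cleaved caspase 3, cleaved lamin A and cleaved PARP.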

The test system of series [18] is NCI-H1299. As to the kind of experiment: Induction of apoptosis in human NCI-H1299 cells assessed as increase in cleaved caspase 3 level after 24 hrs by Western blot analysis. Type of series: functional, cell-based. The essentials:
as §3

Series [19] relates to NCI-H1299. As to the kind of experiment: Induction of apoptosis in human NCI-H1299 cells assessed as increase in cleaved lamin A level at 3 to 10 uM after 24 hrs by Western blot analysis. Type of series: functional, cell-based. The method, boiled down:
as §3

Series [20] has as its system NCI-H1299. As to the kind of experiment: Induction of autophagy in human NCI-H1299 cells assessed as increase in LC3-2 level after 24 hr by Western blot analysis. Type of series: functional, cell-based. The essentials: as §2

By IC50 is commonly meant the concentration at which inhibition is half-maximal. Take `O[C@]12C=C(c3nccc4c3[nH]c3ccccc34)[C@@H]3CCN(CCCC/C=C\CC1)C[C@@]31C[C@@H]3/C=C\CCCCN3[C@H]12` [MANZAMINE A]: the concentration for half-maximal inhibition (IC50) in series [1] is 1.1 µM; in [2], 2.3 µM; in series [4], 1.6 µM; in series [5], 1.5 µM; in series [6], 2.1 µM; in [7], 3.9 µM. In series [3], the IC50 at 48 h was 6.8 µM. Further, the result in the series on NCI-H1299 [8] was Active.

For `CN(CCN)CCNCc1nccc2c1[nH]c1ccccc12`, the half-maximal inhibitory concentration (IC50) was found to be 4.3 µM in series [1]; 20.5 µM in series [2]; 8.9 µM in series [4]; 15.1 µM in [5]; 13.2 µM in series [6]; 9.3 µM in series [7]. For the same compound, the outcome with NCI-H1299 [9] was Active. For the same compound, the half-inhibitory concentration (IC50) at 48 h in [3] came to 12.9 µM. Also, in the series with NCI-H1299 [10], the Activity is given as 11%. Besides, the Drug uptake entry in series [11] was “Active”.

On to `CN(CCNCc1nccc2c1[nH]c1ccccc12)CCNCc1nccc2c1[nH]c1ccccc12`, for which the Drug uptake entry in series [12] is “Active”. For the same compound, the Activity in the series with NCI-H1299 [13] was 97%; in series [15], “Dose-dependent effect”; in the series with NCI-H1299 [16] it was “Dose-dependent effect”; with NCI-H1299 [18], “Dose-dependent effect”; in the series on NCI-H1299 [20], “Dose-dependent effect”. Further, the half-maximal inhibitory concentration (IC50) is 0.7 µM in series [1]; 2.9 µM in series [2]; 1.4 µM in series [4]; 1.6 µM in [5]; 3.3 µM in [6]; 1.2 µM in series [7]. Further, the result with NCI-H1299 [14], in the series on NCI-H1299 [17], with NCI-H1299 [19] and in the series on NCI-H1299 [8] was Active. The IC50 at 48 h in series [3] was 5.6 µM.
